# Measurements reported in ChEMBL document CHEMBL5678798 (Clin Cancer Res, 2009).
# The source made the active and inactive calls. No cut-off for these calls is given here.
# Key:
# EJM = test: Antiproliferative activity against human EJM cells assessed as reduction in cell viability after 72 hrs by CellTiter-Glo assay; assay type: functional, cell-based
# Summary of the method: (§1)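 Cells seeded in 96-well plates, left overnight at 37°C, then exposed to a range of test concentrations for 72 h. Viability read by CellTiter-Glo luminescence; IC50 from four-parameter curve fit. Lines kept at 37°C, 5% CO2, in recommended growth medium.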
# [1] = Antiproliferative activity against human HuNS1 cells assessed as reduction in cell viability after 72 hrs by CellTiter-Glo assay; assay type: functional, cell-based; conditions: HuNS1, 72 h; summary of the method: as §1
# JJN-3 = test: Antiproliferative activity against human JJN-3 cells assessed as reduction in cell viability after 72 hrs by CellTiter-Glo assay; assay type: functional, cell-based; conditions: JJN-3, 72 h; summary of the method: as §1
# HT-29 = test: Antiproliferative activity against human HT-29 cells assessed as reduction in cell viability after 72 hrs by CellTiter-Glo assay; assay type: functional, cell-based; conditions: HT-29, 72 h; summary of the method: as §1
# MCF7 = test: Induction of cell cycle arrest in human MCF7 cells assessed as effect on sub-2N-DNA content at 0.03 to 10 uM incubated for 24 to 48 hrs by propidium iodide staining based flow cytometric analysis; assay type: functional; conditions: dose 0.03-10 µM, time lower 24.0 hrs, time upper […]
# Summary of the method: (§2)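 COLO 205, MCF-7 or NCI-H929 cells seeded in 96-well plates overnight at 37°C, then exposed to DMSO or increasing compound concentrations for 24 or 48 h. Fixed and stained with propidium iodide (Vindelov method), then analysed by flow cytometry for sub-G1, G1, S and G2-M fractions. Experiment repeated twice.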
# NCI-H929 = test: Induction of cell cycle arrest in human NCI-H929 cells assessed as decrease in cells accumulation at G2/M phase at 0.03 to 10 uM incubated for 24 to 48 hrs by propidium iodide staining based flow cytometric analysis; assay type: functional; conditions: dose 0.03-10 µM, time lower 24.0 hrs, time upper […]; summary of the method: as §2
# [2] = Antitumor activity against mouse NIH-3T3/LISN cells implanted in nu/nu CD-1 mouse assessed as reduction in tumor growth at 30 mg/kg, po for 21 days relative to control; assay type: functional; conditions: 504 h, time 21 day, read-out: TGI
# Summary of the method: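 Exponentially growing cells implanted s.c. in the right flank of 8–10-wk-old female athymic nu/nu CD-1 mice. At 150–200 mm3, block-randomized by tumor size into groups of eight. Oral dosing once or twice daily for 21 d; vehicle 20% sulfobutylether-β-cyclodextrin, pH 3.5. Calipers twice weekly; volume = length×width²/2. Growth inhibition = 100×[1 − treated growth/vehicle growth].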
# [3] = Toxicity in nu/nu CD-1 mouse implanted with mouse NIH-3T3/LISN cells assessed as reduction in body weight at 30 mg/kg, po administered twice daily for 5 to 21 days relative to control; assay type: organism-based; set-up: scale not given: the % may be the effect or the level left; conditions: in vivo, time 5-21 day
# [4] = target: Mitogen-activated protein kinase kinase kinase 5 (Homo sapiens, UniProt Q99683); test: Inhibition of ASK1 (unknown origin)
# [5] = Inhibition of N-terminal His6-tagged recombinant full-length human CDK5/N-terminal GST-tagged recombinant full-length human p35 expressed in baculovirus infected Sf21 cells at 0.3 uM by filter binding assay relative to control; conditions: condition cancer
# Summary of the method: (§3)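 Outsourced single-concentration screen in a commercial panel of 233 protein kinases, run as radiometric filter-binding activity assays. Test agent was tested at 0.3 or 3 µmol/L, as given in each line, from a 10 mmol/L DMSO stock. Activity is expressed as percent inhibition relative to control.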
# [6] = target: Serine/threonine-protein kinase PLK3 (Homo sapiens) (UniProt Q9H4B4); test: Inhibition of N-terminal His6-tagged recombinant human Plk3 (19 to 301 residues) expressed in baculovirus infected Sf21 cells at 0.3 uM by filter binding assay relative to control
# [7] = target: Proto-oncogene tyrosine-protein kinase receptor Ret (Homo sapiens) (UniProt P07949); test: Inhibition of N-Terminal GST-tagged recombinant human Ret (658 to end residues) expressed in baculovirus infected Sf21 cells at 0.3 uM by filter binding assay relative to control
# Summary of the method: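 KinaseProfiler panel of 233 kinases: radiometric filter-binding activity assays with compound at 0.3 or 3 µmol/L. Read-out is percent inhibition.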
# [8] = target: Macrophage-stimulating protein receptor (Homo sapiens) (UniProt Q04912); test: Inhibition of N-terminal GST-tagged recombinant human Ron (983 to end residues) expressed in baculovirus infected Sf21 cells at 0.3 uM by filter binding assay relative to control; summary of the method: as §3
# [9] = target: Ephrin type-A receptor 4 (Homo sapiens) (UniProt P54764); test: Inhibition of N-terminal His6-tagged recombinant human EphA4 (601 to 892 residues) expressed in baculovirus infected Sf21 cells at 3 uM by filter binding assay relative to control
# [10] = target: LIM domain kinase 1 (Homo sapiens) (UniProt P53667); test: Inhibition of N-terminal 6His-tagged recombinant human LIMK1 (285 to 638 residues) expressed in baculovirus infected Sf21 cells at 3 uM by filter binding assay relative to control; summary of the method: as §3
# [11] = target: Insulin receptor-related protein (Homo sapiens, UniProt P14616); test: Inhibition of N-terminal 6His-tagged recombinant human IRR (944 to 1266 residues) expressed in baculovirus infected Sf21 cells by filter binding assay
# Chain of Insulin receptor-related protein (P14616 27-742 limits assumed): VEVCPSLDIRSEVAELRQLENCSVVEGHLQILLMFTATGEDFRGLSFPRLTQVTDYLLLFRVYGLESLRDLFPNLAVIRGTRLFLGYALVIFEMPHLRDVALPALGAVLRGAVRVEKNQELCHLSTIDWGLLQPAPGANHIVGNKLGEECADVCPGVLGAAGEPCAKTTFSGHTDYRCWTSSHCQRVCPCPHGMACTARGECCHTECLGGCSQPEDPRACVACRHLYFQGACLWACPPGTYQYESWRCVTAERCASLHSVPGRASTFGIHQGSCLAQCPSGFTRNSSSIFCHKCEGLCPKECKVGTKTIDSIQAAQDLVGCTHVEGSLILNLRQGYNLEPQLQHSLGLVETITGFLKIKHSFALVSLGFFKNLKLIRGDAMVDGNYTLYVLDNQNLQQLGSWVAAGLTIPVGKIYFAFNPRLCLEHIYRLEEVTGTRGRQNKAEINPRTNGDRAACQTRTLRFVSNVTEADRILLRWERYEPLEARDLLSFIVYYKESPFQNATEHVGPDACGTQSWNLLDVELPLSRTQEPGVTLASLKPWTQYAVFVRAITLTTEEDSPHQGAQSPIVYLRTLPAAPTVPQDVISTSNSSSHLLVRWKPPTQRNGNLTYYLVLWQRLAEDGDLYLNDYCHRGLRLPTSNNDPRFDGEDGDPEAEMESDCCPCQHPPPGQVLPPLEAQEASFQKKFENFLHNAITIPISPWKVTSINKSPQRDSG
# Chain of Insulin receptor-related protein (P14616 747-1297 limits assumed): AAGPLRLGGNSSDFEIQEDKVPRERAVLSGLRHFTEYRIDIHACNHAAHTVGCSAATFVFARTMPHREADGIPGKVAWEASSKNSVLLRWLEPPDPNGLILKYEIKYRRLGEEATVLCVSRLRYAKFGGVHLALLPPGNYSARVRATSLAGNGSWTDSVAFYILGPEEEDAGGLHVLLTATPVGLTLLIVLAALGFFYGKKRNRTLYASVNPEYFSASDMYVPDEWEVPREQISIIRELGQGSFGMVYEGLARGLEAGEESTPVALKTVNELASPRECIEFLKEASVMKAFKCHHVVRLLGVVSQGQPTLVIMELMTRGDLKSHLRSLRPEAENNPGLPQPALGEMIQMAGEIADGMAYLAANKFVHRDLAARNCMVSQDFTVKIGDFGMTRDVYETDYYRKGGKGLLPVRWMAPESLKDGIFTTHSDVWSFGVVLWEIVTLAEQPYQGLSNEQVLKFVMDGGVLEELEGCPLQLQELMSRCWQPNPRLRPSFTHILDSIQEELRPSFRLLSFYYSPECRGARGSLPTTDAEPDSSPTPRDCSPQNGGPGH
# Chain of Serine/threonine-protein kinase PLK3 (Homo sapiens) (Q9H4B4 whole entry, looked up, the tested form may be a part): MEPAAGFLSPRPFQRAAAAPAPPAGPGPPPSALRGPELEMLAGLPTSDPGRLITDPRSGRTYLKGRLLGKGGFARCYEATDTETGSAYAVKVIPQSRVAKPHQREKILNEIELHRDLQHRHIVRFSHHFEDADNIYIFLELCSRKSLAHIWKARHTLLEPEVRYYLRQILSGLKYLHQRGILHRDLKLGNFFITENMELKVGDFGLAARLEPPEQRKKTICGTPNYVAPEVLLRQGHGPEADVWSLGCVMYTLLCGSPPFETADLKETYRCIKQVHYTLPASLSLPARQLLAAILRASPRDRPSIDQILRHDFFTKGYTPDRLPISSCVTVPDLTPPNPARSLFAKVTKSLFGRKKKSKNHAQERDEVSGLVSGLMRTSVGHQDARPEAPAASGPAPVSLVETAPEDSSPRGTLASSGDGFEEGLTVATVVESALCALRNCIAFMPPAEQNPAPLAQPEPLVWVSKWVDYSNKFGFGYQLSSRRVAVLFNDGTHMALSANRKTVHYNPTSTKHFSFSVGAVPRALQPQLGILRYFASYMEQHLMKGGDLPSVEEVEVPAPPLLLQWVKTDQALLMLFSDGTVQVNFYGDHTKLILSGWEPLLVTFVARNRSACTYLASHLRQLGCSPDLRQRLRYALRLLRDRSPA
# Chain of Ephrin type-A receptor 4 (Homo sapiens) (P54764 whole entry, the tested form may be a part): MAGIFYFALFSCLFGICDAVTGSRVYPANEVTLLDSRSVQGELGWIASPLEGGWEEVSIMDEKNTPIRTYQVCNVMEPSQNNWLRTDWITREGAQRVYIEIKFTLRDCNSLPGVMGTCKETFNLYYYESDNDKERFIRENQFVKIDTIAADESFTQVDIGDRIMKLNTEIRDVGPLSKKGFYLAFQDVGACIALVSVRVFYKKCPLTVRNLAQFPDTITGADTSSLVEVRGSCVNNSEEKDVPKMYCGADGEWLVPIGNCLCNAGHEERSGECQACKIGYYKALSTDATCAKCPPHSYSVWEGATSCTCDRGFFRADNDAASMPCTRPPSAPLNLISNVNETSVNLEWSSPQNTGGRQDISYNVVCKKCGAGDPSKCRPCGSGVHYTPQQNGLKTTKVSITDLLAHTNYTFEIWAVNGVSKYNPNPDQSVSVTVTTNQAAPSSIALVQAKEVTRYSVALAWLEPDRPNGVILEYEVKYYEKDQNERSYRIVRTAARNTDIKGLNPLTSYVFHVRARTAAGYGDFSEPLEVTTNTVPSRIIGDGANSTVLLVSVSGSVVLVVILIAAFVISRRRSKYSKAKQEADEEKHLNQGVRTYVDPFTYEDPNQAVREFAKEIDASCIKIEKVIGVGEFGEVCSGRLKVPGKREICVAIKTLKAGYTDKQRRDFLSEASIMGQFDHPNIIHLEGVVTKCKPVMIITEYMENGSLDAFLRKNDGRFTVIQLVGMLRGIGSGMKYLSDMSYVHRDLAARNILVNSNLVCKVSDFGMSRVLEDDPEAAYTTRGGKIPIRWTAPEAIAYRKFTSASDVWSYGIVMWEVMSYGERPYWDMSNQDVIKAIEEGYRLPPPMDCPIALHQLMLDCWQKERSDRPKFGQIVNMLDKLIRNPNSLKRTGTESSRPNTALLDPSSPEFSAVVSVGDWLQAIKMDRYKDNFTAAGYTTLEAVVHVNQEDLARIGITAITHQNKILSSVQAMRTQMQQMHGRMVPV
# Chain of Macrophage-stimulating protein receptor (Homo sapiens) (Q04912 25-304 limits assumed): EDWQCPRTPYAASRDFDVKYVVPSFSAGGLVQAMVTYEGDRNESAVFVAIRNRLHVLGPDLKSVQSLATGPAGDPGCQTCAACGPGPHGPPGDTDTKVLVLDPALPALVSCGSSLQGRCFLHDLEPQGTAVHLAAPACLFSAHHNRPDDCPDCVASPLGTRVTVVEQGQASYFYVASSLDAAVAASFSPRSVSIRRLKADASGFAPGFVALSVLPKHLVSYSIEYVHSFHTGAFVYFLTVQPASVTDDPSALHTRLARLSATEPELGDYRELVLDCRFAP
# Chain of Macrophage-stimulating protein receptor (Homo sapiens) (Q04912 310-1400 limits assumed): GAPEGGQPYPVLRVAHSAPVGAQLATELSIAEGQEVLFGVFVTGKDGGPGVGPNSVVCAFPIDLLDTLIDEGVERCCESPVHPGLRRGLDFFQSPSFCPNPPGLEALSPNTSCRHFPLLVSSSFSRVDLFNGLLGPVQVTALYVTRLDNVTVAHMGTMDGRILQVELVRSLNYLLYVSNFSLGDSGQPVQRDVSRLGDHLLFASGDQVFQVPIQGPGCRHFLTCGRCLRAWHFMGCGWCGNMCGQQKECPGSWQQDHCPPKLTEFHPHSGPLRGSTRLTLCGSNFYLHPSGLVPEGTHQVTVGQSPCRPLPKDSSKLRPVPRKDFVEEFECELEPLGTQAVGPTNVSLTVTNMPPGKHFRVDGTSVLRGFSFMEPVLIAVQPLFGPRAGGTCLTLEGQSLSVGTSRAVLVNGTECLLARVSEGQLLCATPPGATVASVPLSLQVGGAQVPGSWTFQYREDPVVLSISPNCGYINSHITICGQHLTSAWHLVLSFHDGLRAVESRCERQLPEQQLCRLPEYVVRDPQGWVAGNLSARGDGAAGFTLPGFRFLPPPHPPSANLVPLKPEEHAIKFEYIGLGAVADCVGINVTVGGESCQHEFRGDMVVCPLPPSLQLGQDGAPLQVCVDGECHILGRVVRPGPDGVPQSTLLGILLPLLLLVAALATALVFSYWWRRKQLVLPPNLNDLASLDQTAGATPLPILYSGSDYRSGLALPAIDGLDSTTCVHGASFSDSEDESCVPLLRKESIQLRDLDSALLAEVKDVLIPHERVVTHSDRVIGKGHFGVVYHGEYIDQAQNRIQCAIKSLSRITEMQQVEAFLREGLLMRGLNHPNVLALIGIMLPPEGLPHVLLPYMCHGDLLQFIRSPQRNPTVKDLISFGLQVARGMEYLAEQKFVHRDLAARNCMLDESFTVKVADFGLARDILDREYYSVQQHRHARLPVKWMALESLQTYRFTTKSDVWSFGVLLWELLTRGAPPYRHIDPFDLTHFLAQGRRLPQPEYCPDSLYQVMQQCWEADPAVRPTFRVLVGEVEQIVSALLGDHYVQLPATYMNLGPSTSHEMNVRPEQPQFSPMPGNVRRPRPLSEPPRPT
# Chain of LIM domain kinase 1 (Homo sapiens) (P53667 whole entry, looked up, the tested form may be a part): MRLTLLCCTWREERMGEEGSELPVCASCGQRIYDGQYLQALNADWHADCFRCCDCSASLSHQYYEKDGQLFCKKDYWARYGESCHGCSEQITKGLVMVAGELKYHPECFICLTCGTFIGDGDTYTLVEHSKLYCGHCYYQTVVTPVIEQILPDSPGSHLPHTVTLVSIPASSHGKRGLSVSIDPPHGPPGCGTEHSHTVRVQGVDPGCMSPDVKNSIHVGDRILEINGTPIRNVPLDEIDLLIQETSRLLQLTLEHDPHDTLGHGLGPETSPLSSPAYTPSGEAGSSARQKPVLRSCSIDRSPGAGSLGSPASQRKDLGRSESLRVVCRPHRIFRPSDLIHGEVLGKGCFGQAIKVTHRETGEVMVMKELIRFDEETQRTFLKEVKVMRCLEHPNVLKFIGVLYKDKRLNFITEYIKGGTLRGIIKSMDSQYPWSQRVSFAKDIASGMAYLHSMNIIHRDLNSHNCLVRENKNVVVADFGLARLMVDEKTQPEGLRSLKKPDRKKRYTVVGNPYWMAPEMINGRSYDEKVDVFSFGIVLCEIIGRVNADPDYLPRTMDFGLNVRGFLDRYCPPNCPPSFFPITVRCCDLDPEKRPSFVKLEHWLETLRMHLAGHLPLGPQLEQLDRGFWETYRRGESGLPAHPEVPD
structure (smiles),measurement,setting,value
CCc1cc(Nc2nccc(-c3c(-c4ccc(OC)c(C(=O)Nc5c(F)cccc5F)c4)nc4ccccn34)n2)c(OC)cc1N1CCC(N2CCN(S(C)(=O)=O)CC2)CC1,IC50,EJM,> 30 µM
same,IC50,[1],> 30 µM
same,IC50,JJN-3,> 30 µM
same,IC50,HT-29,0.104 µM
same,Activity,MCF7,inactive
same,Activity,NCI-H929,Active
same,inhibition in vivo at 30 mg/kg,[2],56%
same,Activity,[3],11%
same,IC50,[4],> 25 µM
same,inhibition at 0.3 µM,[5],-8%
same,inhibition,[6],-10%
same,inhibition,[7],30%
same,inhibition,[8],-8%
same,inhibition,[9],-10%
same,inhibition,[10],18%
same,IC50,[11],0.488 µM
